We go through one compound from ChEMBL document CHEMBL4616673 (J Med Chem, 2020).

Data set [1] in a line: Acute toxicity in BALB/c mouse assessed as effect on blood LDLC level at 400 mg/kg, po measured on day 14. It counts as organism-based. Particulars: in vivo. The method in brief:
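BALB/c mice, female and male, 6-8 weeks old, given oral doses within 24 h, up to 400 mg/kg (free compound) or 800 mg/kg (nanocrystal formulation). Watched for body weight loss, diarrhea, anorexia, skin ulcer and toxic death. Serum biochemistry panel was run at the end of treatment.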

Data set [2] in a line: Toxicity in NOD-SCID nude mouse xenografted with human Raji cells assessed as dermatitis at 40 to 80 mg/kg/day, po administered 6 days a week for 3 weeks. It counts as organism-based. Particulars: in vivo. An outline of the steps:
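Mice, 6-7 weeks old, injected s.c. with 1×10^7 Raji cells in serum-free medium plus basement membrane matrix. At 100–200 mm3 tumours, randomised (n=6). Oral dosing 6 days/week for 3 weeks: 30 mg/kg/d free compound suspended in 5% NMP/95% PEG400, or 40 or 80 mg/kg/d nanocrystal. Body weight and tumour volume measured every 3 days.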
On the technique in general: Xenograft models place foreign cells or tissue in a host animal.

As to `O=C1c2ccccc2C(=O)c2c1nnn2-c1cc(F)c(-c2ccccc2F)c(F)c1`, the Activity entry in data set [1] and in data set [2] was “Non-Toxic” each time.
